Calb FLC: affects C. albicans growth with fluconazole | C. albicans CaCi-2 (fluconazole-resistant clinical isolate) + fluconazole, Alamar Blue growth, 48 h | growth inhibition, % (no concentration beside the values) | hit rate 0.57% among 300,000;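 active means growth inhibition above about 58% in most replicates, limit read from the data, passing the limit was not always enough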;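 further: all wells also contain fluconazole at 8 µg/ml as a sub-toxic cotreatment; 0% = median of DMSO wells and 100% = median of geldanamycin control wells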
SR-BI uptake up: SR-BI HDL lipid transfer activation. CHO ldlA[mSR-BI] cells, DiI-HDL uptake fluorescence, 3 h; 100 = double the neutral-control signal. activation, % at 12.5 µM. hit rate 0.096% among 320,000;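 active means mean replicate activation of at least 60% and every replicate at or above 60%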;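 further: 0% = median plate neutral-control signal and 100% = twice that signal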
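Test system: SR-BI-overexpressing, LDLR-lacking CHO cells. Measured by: DiI fluorescence, bottom read. Medium: Ham's F12 with 0.5% BSA, HEPES 25 mM, pH 7.4. Timing: 3 h uptake period with compound, 37 °C.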
MIN6 prolif-1: MIN6 beta-cell proliferation induction; MIN6 cells proliferation, ATPlite luminescence, 48 h; cells starved in 0.2% serum; 100% = growth in 10% serum; proliferation, % at 10 µM; hit rate 0.29% among 330,000; AID 2380;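 active means compounds whose signal lies at least 3.5 SD above the mean of all wells on their plate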;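 further: 0% = DMSO-treated cells in low-serum medium and 100% = 10% serum control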
HTR2A ag: mouse HTR2A agonism via beta-arrestin recruitment | CHO-K1 mHTR2A beta-arrestin complementation, luminescence; percent of 30 µM serotonin response | activation, % at 7.6 µM | hit rate 0.66% among 360,000 | AID 624169;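 active means activation above a run cutoff, the mean activation of all tested compounds plus 3 SD, cut at about 14% in these data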;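 further: 0% = plate median of compound wells and 100% = 30 µM serotonin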
Insulin prom up: MIN6 insulin promoter up-regulation; MIN6 insulin promoter-GFP reporter, high-content imaging; stronger effect = higher value; z-score at 5 µM; hit rate 0.3% among 190,000; AID 1625;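 active means z-score above 3 at 5 µM with at least 500 cells counted in the well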
SR-BI DiI inh: inhibitors of mouse SR-BI mediated HDL lipid uptake; AID 488896; ldlA[mSR-BI] CHO cells, DiI-HDL uptake fluorescence, 3 h; inhibition, % at 12.5 µM; hit rate 0.96% among 320,000;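 active means mean replicate inhibition of at least 70% and a set share of replicates each scoring 70 or more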;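 further: 0% = median of neutral control wells and 100% = median of positive control wells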
Target sequence (Q61009 whole entry, looked up): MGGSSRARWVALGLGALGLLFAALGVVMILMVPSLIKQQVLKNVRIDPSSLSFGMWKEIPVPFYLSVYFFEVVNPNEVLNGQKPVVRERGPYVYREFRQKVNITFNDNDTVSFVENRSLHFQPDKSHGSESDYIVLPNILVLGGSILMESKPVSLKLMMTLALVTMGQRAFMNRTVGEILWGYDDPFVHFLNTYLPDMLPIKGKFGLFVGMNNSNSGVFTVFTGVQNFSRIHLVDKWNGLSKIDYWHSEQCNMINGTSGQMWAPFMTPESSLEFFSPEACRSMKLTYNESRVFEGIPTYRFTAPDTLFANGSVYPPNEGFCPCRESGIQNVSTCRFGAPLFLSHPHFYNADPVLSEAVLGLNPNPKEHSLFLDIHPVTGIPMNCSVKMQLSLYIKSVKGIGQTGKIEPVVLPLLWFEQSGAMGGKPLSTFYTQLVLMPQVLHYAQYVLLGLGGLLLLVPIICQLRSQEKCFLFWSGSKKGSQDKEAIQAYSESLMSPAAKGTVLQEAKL
MIN6 prolif-2: confirmation of inducers of beta-cell replication in MIN6 cells. MIN6 beta-cell proliferation, ATPlite luminescence, 48 h; cells kept in 0.2% serum; scaled between 0.2% and 10% serum. 920 tested, under 10 active. proliferation increase, % at 50 µM. AID 463095. shares compounds with MIN6 prolif-1;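 active means proliferation increase above 40% at any of the four tested concentrations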
DiI quench: counter-screen for SR-BI lipid transfer inhibitors: DiI fluorescence quenchers | shares compounds with SR-BI DiI inh | cell-free DiI-HDL fluorescence quenching, 30 min | AC50, µM (series often up to 35 µM), for inactives: at the top dose activity change, negative = quenching | hit rate 20% among 470;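 active means quenching, a falling signal, with AC50 below a set limit tied to the top valid dose, actives reach about 32 µM in these data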
MOR ag counter: OPRM1 agonism in mouse HTR2A counterscreen; shares compounds with HTR2A ag; U2OS OPRM1 beta-arrestin PathHunter, luminescence; DMSO 0%, DAMGO 9.3 µM 100%; activation, % at 9.3 µM; hit rate 5.3% among 2,300; AID 624380;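 active means mean activation above the mean of DMSO-only wells plus 3 SD, cut at about 0.5% in these data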
HTR2A ag conf: confirmation of mouse HTR2A serotonin receptor agonists. CHO-K1 PathHunter beta-arrestin recruitment, luminescence; DMSO 0%, 30 µM serotonin 100%. activation, % at 7.6 µM. hit rate 19% among 2,300. shares compounds with HTR2A ag;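 active means mean activation across triplicates above the hit threshold derived in the original primary screen, cut at about 15% in these data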
Starred values were filed as active, the others as inactive; / = no result given; ! = not active in a repeat. A selection: hits, their analogues and other compounds. The true share with any hit is near 2.4%.

SMILES | Calb FLC | SR-BI uptake up | MIN6 prolif-1 | HTR2A ag | Insulin prom up | SR-BI DiI inh | MIN6 prolif-2 | others
CCN(CCCl)c1cc(CN(C)C)cc(NC(=O)c2ccc(C(=O)Nc3cc(CN(C)C)cc(N(CC)CCCl)c3)cc2)c1 | / | 27 | / | -6 | / | -27 | /
CCCN1CCO[C@@H]2c3cc(O)ccc3OC[C@H]21 | / | 6 | -4 | 58* | / | -6 | / | MOR ag counter=-1;HTR2A ag conf=161*
COc1ccc(CC(C)NC2CCCCCC2)cc1 (stereo unspecified) | -16 | 8 | 6.1* | -2 | / | -8 | -2
CCOC(=O)c1ccc(NC(=O)N2C[C@@H]3C[C@@H](C2)c2cccc(=O)n2C3)cc1 | -2 | 6 | -2 | 25* | / | -6 | / | MOR ag counter=0;HTR2A ag conf=-2
C[C@H](N)CN1CCc2ccc(Br)cc21 | 3 | 7 | -4 | 49* | / | -7 | / | MOR ag counter=-1;HTR2A ag conf=36*
C=C1C(=O)OC2CC(C)C3C=CC(=O)C3(C)C(O)C12 (stereo unspecified) | / | 2 | / | 1 | / | -2 | /
CCCCCSc1cc(OC)c(CCN)cc1OC | 9 | 14 | -4 | 30* | 0.04 | -14 | / | MOR ag counter=0;HTR2A ag conf=13
O=C(/C=C/c1c[nH]c2ccccc12)c1c(O)n(CCc2ccccc2)c(=O)[nH]c1=O | 0 | 13 | -4 | 0 | / | -13 | /
CC(C)N(CCC(C(N)=O)(c1ccccc1)c1ccccn1)C(C)C (stereo unspecified) | / | 5 | 13*! | 2 | / | -5 | 4
O=P(Nc1ccccc1)(Oc1ccccc1)Oc1ccccc1 | -14 | -3 | -1 | -2 | -0.21 | 3 | /
COc1ccc(NC(=O)C2C3CCC(O3)C2C(=O)O)c(OC)c1 (stereo unspecified) | -5 | -10 | 6.7* | 10 | / | 10 | -3 | DiI quench=-8%
COC1/C=C/C=C(\C)Cc2cc(O)c(Cl)c(c2)N(C)C(=O)CC(OC(=O)C(C)C)C2(C)OC2C(C)C2CC1(O)NC(=O)O2 (stereo unspecified) | / | 15 | / | -2 | / | -15 | /
O=c1[nH]c2ccccc2n1C1CCN(C(CCc2ccccc2)c2nnnn2C2CCCCC2)CC1 (stereo unspecified) | / | / | / | 1 | / | / | /
COC(=O)c1cn(C(=O)c2cccc3ccccc23)c2ccccc12 | 3 | -73 | -3 | -7 | / | 73* | / | DiI quench=-2%
CN(C)CC(C(=O)Cc1ccccc1)c1ccccc1 (stereo unspecified) | / | 16 | / | -1 | / | -16 | /
CC1CCCCC1NC1CCN(C)CC1 (stereo unspecified) | -6 | -2 | 6.0* | 1 | / | 2 | -3
O=c1[nH]c(=S)n(C2CC2)c(O)c1C=NCc1ccc(F)cc1 | -4 | 26 | -3 | 3 | 0.73 | -26 | /
CN(C)C(=O)On1c(-c2ccccc2)nc2ccc(Cl)cc21 | 3 | 13 | 12* | -4 | -0.32 | -13 | -6
Cn1c(O)c(C(=O)c2ccccc2)c(=O)n(C)c1=O | -2 | / | -2 | 18* | -0.3 | / | / | MOR ag counter=0;HTR2A ag conf=-1
O=C1NCCCCC1(Cl)Cl | / | 19 | / | 17* | / | -19 | / | MOR ag counter=0;HTR2A ag conf=3
CC(C)c1oc(=O)cc2c1[C@@H](O)[C@H]1OC(=O)[C@@]3(C)C[C@@H](O)[C@@H](O)[C@@]2(C)C13 (stereo partly specified) | 15 | 37 | -8 | -2 | -1.6 | -37 | /
CCCCCCn1c(=O)c(C(=O)Nc2ncccc2C)c(O)c2ccccc21 | 3 | -33 | 6.6* | 4 | / | 33 | -6
CC(C)(C)n1nnnc1C(CCc1ccccc1)N1CCC2(CC1)C(=O)NCN2c1ccccc1 (stereo unspecified) | / | / | / | -4 | / | / | /

Bioassay records deposited in PubChem by several laboratories.
